Assay results from article PMC6863055 (Dalton transactions (Cambridge, England : 2003), 2019).
Read-outs that look alike come from different tables or passages of the source. Marks after values point to notes of the source that are not given here.

Key:
[1] = ref [51], [52]; cited from earlier work
[2] = Zn^2+, cited from earlier work
[3] = Cu^2+, cited from earlier work; for log β [ML]/[M][L]: I=0.5 M, NaNO3, ref [57]
[4] = Formation constants with Mg2+; type: binding; conditions: Mg^2+; I=0.15 M NaCl, T=298 K
Outline: (§1)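 Complexes were studied by direct pH-potentiometric titration at 1:1 and 2:1 metal-to-ligand ratios, with 150–200 data pairs and 1 min equilibration per point. With metal in excess, titration continued until precipitate appeared (pH 7–9). Samples were at 25 °C, 0.15 M NaCl, under N2, with a calibrated electrode and [H+] corrected by the Irving method.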

[5] = Protonation constants by pH-potentiometric titration; type: physicochemical
Outline: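 Test compound (2.28 mM) titrated directly with standardized NaOH over pH 1.80–12.00. Samples were 6.00 mL, thermostatted at 25 °C, held at 0.15 M NaCl, stirred under N2. The electrode was calibrated with KH-phthalate (pH 4.005) and borax (pH 9.177) buffers. [H+] was obtained by the Irving method (pKw 13.820). Protonation constants come from fitting the pH-potentiometric data.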

[6] = Mg^2+; I=0.5 M, KNO3; ref [53]; cited from earlier work
[7] = I=0.15 M, NaClO4; ref [45]; cited from earlier work
[8] = Ca^2+, I=0.1 M, NaNO3, ref [54], cited from earlier work
[9] = Metabolic stability in mouse liver microsomes; type: in vitro ADME; conditions: murine liver microsomes
Outline: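 Male ICR/CD-1 mouse liver microsomes (0.25 mg) in 50 mM Tris pH 7.5 with test compound at 2 µM final (DMSO stock). Incubated at 37 °C with shaking and an NADPH-regenerating system (NADP, glucose-6-phosphate, G6P dehydrogenase). Time points were quenched with acetonitrile, 0.2% formic acid and tolbutamide internal standard; the T0 sample was quenched before compound or cofactors were added. Parent was measured by LC-MS/MS (223.1→180.1). Half-life = 0.693/slope of ln % remaining versus time.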

[10] = Formation constants with Ca2+; type: binding; conditions: Ca^2+; I=0.15 M NaCl, T=298 K
Outline: as §1

[11] = Metabolic stability in mouse hepatocytes; type: in vitro ADME
Outline: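 Murine hepatocytes (1×10^6/mL) incubated with test compound (2 µM final, DMSO stock) for 0–240 min at 37 °C, 5% CO2. Reactions were quenched with two volumes of acetonitrile containing 0.15% formic acid and tolbutamide internal standard, then analysed by LC-MS/MS. % remaining is relative to T0. Half-life = 0.693/slope of ln % remaining versus time; CLint was taken from the slope of ln peak-area ratio versus time.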

[12] = Formation constants with Cu2+; type: binding; conditions: Cu^2+, I=0.15 M NaCl, T=298 K
[13] = Formation constants with Zn2+; type: binding; conditions: Zn^2+; I=0.15 M NaCl, T=298 K
Outline: as §1

FRDA cells = conditions: at 125 nM; toxicity induced by BSO in FRDA cells; ref [5]; cited from earlier work

**Q.** Which “acidity constant of aromatic -OH functionality” value [1] does the source give for Oc1ccncc1 [4-pyridol] here?
**A.** 11.09

**Q.** Which “acidity constant of aromatic -OH functionality” value [1] does the source give for Oc1cccnc1 [3-pyridol] here?
**A.** 8.72

**Q.** What does the source list for c1cc2nc(c1)CNCCNCCNC2 [L1, 3,6,9,15-tetraazabicyclo[9.3.1]penta-deca-1(15),11,13-triene]?
**A.** log β [ML]/[M][L] ([2]; I=0.5 M, KNO3, ref [47]): 14.40^f; log β [ML]/[M][L][OH^−] ([2]; I=0.5 M, KNO3, ref [47]): 8.50^f; log β [ML]/[M][L][OH^−] ([3]; previously described by others, ref [47], [57], [58], [62]): 7.48^c; log β [ML]/[M][L] [4]: 4.04(2); log K1^H (protonation constant) ([5]; I=0.15 M NaCl, T=298 K): 11.37 (1); log K2^H (protonation constant) ([5]; I=0.15 M NaCl, T=298 K): 8.22(5); ∑ log KN-donors ([5]; I=0.15 M NaCl, T=298 K): 21.20; log K3^H (protonation constant) ([5]; I=0.15 M NaCl, T=298 K, for L2 and L3 the pyridol -OH): 1.61(5)

**Q.** What does the source list for C1CNCCNCCNCCN1 [cyclen]?
**A.** log β [ML]/[M][L] [6]: 2.25^a; log β [ML]/[M][L] ([2]; ref [58]): 16.2^e; log K1^H (protonation constant) [7]: 10.66; log K2^H (protonation constant) [7]: 9.69; log K3^H (protonation constant) [7]: 1.41; ∑ log KN-donors [7]: 21.76; log β [ML]/[M][L] [3]: 23.3; log β [ML]/[M][L] ([3]; listed as Cyclen): 23.3^d; log β [ML]/[M][L] [8]: 3.12; log β [ML]/[M][L] ([8]; listed as Cyclen): 3.12^b

**Q.** For Oc1cc2nc(c1)CNCCNCCNC2 [L2, 3,6,9,15-tetraazabicyclo[9.3.1]penta-deca-1(15),11,13-trien-13-ol], which “% of molecule retained at termination of the experiment” value ([9]; NADPH regenerating system, 2 µM) is on record?
**A.** 65%

**Q.** What about the in vitro half-life ([9]; NADPH regenerating system, 2 µM, substrate depletion) of the same compound?
**A.** greater than 120 min

**Q.** And the clearance classification ([9]; Phase I)?
**A.** low-moderate clearance

**Q.** And the “log β [MHL]/[M][L][H^+]” value [10]?
**A.** 13.66(5)

**Q.** What about the “calculated Clint” value ([11]; murine hepatocytes) of the same compound?
**A.** < 0.02 µL/min/million cells

**Q.** What about the clearance classification ([11]; murine hepatocytes) of the same compound?
**A.** low clearance

**Q.** And the half-life ([11]; murine hepatocytes 1×10^6/mL, 2 µM, 0–240 min)?
**A.** greater than 240 min

**Q.** And the “% depleted over the time course of the experiment” value ([11]; murine hepatocytes, 0–240 min)?
**A.** 2–9%

**Q.** What about the “log β [MHL]/[M][L][H^+]” value [12] of the same compound?
**A.** 25.79(3)

**Q.** And the “log β [ML]/[M][L]” value [12]?
**A.** 19.16(11)

**Q.** What about the “log β [ML]/[M][L][OH^−]” value [12] of the same compound?
**A.** 8.55(13)

**Q.** And the “log β [MH2L]/[M][L][H^+]^2” value ([12]; determined by direct UV-vis titration)?
**A.** 28.38(5)^a

**Q.** And the “log β [MHL]/[M][L][H^+]” value [4]?
**A.** 13.53(2)

**Q.** What about the “log β [ML]/[M][L]” value [4] of the same compound?
**A.** 4.96(1)

**Q.** And the “isoelectric point (pI)” value [5]?
**A.** 10.31

**Q.** And the “log K1^H (protonation constant)” value ([5]; I=0.15 M NaCl, T=298 K)?
**A.** 11.56(3)

**Q.** What about the “log K2^H (protonation constant)” value ([5]; I=0.15 M NaCl, T=298 K) of the same compound?
**A.** 9.05(5)

**Q.** And the “log K4^H (protonation constant)” value ([5]; I=0.15 M NaCl, T=298 K)?
**A.** 1.68(5)

**Q.** And the “∑ log KN-donors” value ([5]; I=0.15 M NaCl, T=298 K)?
**A.** 22.29

**Q.** What about the “fraction of [H2(L2)]^+ species in solution” value ([5]; at biological pH) of the same compound?
**A.** 97%

**Q.** What about the “log β [MH2L]/[M][L][H^+]^2” value [13] of the same compound?
**A.** 25.72(7)

**Q.** What about the “log β [MHL]/[M][L][H^+]” value [13] of the same compound?
**A.** 23.02(3)

**Q.** And the “log β [ML]/[M][L]” value [13]?
**A.** 17.18(7)

**Q.** What about the “log β [ML]/[M][L][OH^−]” value [13] of the same compound?
**A.** 8.92(9)

**Q.** And the “quenching of radical based toxicity” value (FRDA cells)?
**A.** 100%
